Reference: ChEMBL document CHEMBL1125457, “Inhibitors of acyl-CoA:cholesterol acyltransferase. 1. Identification and structure-activity relationships of a novel series of fatty acid anilide hypocholesterolemic agents” (J Med Chem, 1992)

Assays:
Rattus norvegicus [1] = species: Rattus norvegicus; experiment: Percent change in total cholesterol (TC) in cholic acid (0.3%) -cholesterol (1.5%) -peanut oil(5.5%) -fed rats.; assay type: functional
Outline: (§1)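 Rats fed ad libitum for 1 week on a diet with peanut oil (5.5%), cholesterol (1.5%) and cholic acid (0.3%), with compound mixed in at 0.05% of the diet. Sacrificed in the fed state. Plasma total and/or HDL cholesterol measured as percent change versus cholesterol-fed controls. Significance by ANOVA followed by Fisher's multiple range test, p < 0.05.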

Rattus norvegicus [2] = species: Rattus norvegicus; experiment: Percent change in high density lipoprotein (HDL-cholesterol in cholesterol-fed rats.; assay type: functional; outline: as §1
O-acyltransferase [3] = biological target: T1, O-acyltransferase (Oryctolagus cuniculus, UniProt G1SFD9); experiment: In vitro inhibition of acyl coenzyme A:cholesterol acyltransferase, in intestinal microsomes isolated from cholesterol-fed rabbits; parameters: species or system Intestine
T1 sequence (G1SFD9 1-524): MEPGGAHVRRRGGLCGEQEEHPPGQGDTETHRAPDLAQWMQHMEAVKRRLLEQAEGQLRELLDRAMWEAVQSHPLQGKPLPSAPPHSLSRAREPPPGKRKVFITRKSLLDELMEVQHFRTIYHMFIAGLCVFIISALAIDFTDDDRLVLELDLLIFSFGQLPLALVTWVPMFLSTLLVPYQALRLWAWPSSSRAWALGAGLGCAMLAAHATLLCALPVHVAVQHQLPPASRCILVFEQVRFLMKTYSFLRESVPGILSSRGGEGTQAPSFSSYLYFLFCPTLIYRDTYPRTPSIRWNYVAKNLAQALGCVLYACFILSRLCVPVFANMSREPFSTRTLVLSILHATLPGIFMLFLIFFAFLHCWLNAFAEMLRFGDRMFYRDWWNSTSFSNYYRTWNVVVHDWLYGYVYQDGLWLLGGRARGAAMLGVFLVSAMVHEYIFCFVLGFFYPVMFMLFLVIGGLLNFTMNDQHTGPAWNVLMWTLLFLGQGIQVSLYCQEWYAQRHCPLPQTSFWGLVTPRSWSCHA
Outline: (§2)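 Rabbit intestinal mucosa scraped, washed, homogenized in phosphate/KCl/EDTA/sucrose buffer; microsomes pelleted at 100000g and stored at -70 °C. Microsomes (0.3 mg protein) with BSA (0.5 mg) and inhibitor in DMSO/Tween-20 preincubated 5 min at 37 °C. [1-14C]oleoyl-CoA (10 nmol, 0.05 μCi) then added for 5 min. Cholesteryl oleate extracted, separated by TLC and counted by scintillation. Four dilutions per compound, in triplicate.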

O-acyltransferase [4] = biological target: T1, O-acyltransferase; experiment: Tested in vitro to inhibit Acyl coenzyme A:cholesterol acyltransferase in intestinal microsomes isolated from cholesterol-fed rabbits.; parameters: species or system Intestine; outline: as §2

SMILES	IC50 (O-acyltransferase [3]) [nM]	IC50 (O-acyltransferase [4]) [nM]	Change (Rattus norvegicus [1]) [%]	Change (Rattus norvegicus [2]) [%]
CCCCCCCC/C=C/CCCCCCCC(=O)Nc1ccc(F)cc1F	32000	–	-19	–
CCCCCCCCCCC(C)(C)C(=O)Nc1c(OC)cc(OC)cc1OCCCCCCC	140	–	–	–
CCCCCCCCCCC(C)(C)C(=O)Nc1c(C)cc(C)cc1C	194	–	–	–
CCCCCCCCCCC(C)(C)C(=O)Nc1c(C(C)C)cccc1C(C)C	210	–	–	–
CCCCCCCC/C=C/CCCCCCCC(=O)Nc1ccccc1CC	1200	–	–	–
CCCCCCCCCCC(C)(C)C(=O)Nc1c(C)cccc1C(C)C	240	–	–	–
CCCCCCCCCCC(C)(C)C(=O)Nc1c(C)cccc1OCC	180	–	–	–
CCCCCCCC/C=C/CCCCCCCC(=O)Nc1c(C)cccc1OCC	15	–	-45	–
CCCCCCCCCCCCC(C)C(=O)Nc1c(OC)cc(OC)cc1OC (configuration not stated)	–	–	-39	–
CCCCCCCCCCC(CC)C(=O)Nc1c(OC)cc(OC)cc1OC (configuration not stated)	–	73	–	–
CCCCCCCC/C=C/CCCCCCCC(=O)Nc1c(C)cccc1C(C)C	23	–	-45	–
CCCCCCCCCCC(C)(C)C(=O)Nc1c(OC)cc(OC)cc1OC [CL-976]	–	–	–	94
CCCCCCCCCCC1(C(=O)Nc2c(OC)cc(OC)cc2OC)CCCC1	32	–	-67	45
CCCCCCCCCCC(C)(C)C(=O)Nc1c(F)cc(F)cc1F	260	–	–	–
CCCCCCCCCCC(C)(C)C(=O)Nc1ccc(C)c(C)c1	1660	–	–	–
CCCCCCCCCC(C)(C)C(=O)Nc1c(OC)cc(OC)cc1OC	–	59	-53	86
CCCCCCCC/C=C/CCCCCCCC(=O)Nc1cccc2c1CCCC2	350	–	–	–
CCCCCCCCCCC(C)(C)C(=O)Nc1c(C)cccc1OC	210	–	–	–
CCCCCCCC/C=C/CCCCCCCC(=O)Nc1ccccc1C(=O)c1ccccc1	> 10000	–	–	–
CCCCCCCC/C=C/CCCCCCCC(=O)Nc1cccc(C)c1[N+](=O)[O-]	12000	–	–	–
CCCCCCCCCCC(C)(C)C(=O)Nc1c(C)cccc1C	1300	–	–	–
CCCCCCCCCCC(C)(C)C(=O)Nc1c(C)cc(Br)cc1C	410	–	–	–

SMILES	IC50 (O-acyltransferase [3]) [nM]	IC50 (O-acyltransferase [4]) [nM]	Change (Rattus norvegicus [1]) [%]	Change (Rattus norvegicus [2]) [%]
CCCCCCCC/C=C/CCCCCCCC(=O)Nc1c(C(C)C)cccc1C(C)C	7	–	-21	–
CCCCCCCC/C=C/CCCCCCCC(=O)Nc1ccc(C)cc1C(=O)OC	9200	–	–	–
CCCCCCCCCCC(C)(C)C(=O)Nc1c(OC)cc(OC)cc1OCC(=O)OC	2300	–	–	–
CCCCCCCC/C=C/CCCCCCCC(=O)Nc1ccccc1-c1ccccc1	910	–	–	–
CCCCCCCCCCC(C)(C)C(=O)Nc1c(OC)cc(OC)cc1OCC(=O)O	> 1000	–	–	–
CCCCCCCC/C=C/CCCCCCCC(=O)Nc1ccccc1C(C)C	600	–	–	–
CCCCCCCC/C=C/CCCCCCCC(=O)Nc1c(CC)cccc1CC	17	–	-51	–
CCCCCCCC(C)(C)C(=O)Nc1c(OC)cc(OC)cc1OC	180	–	-13	2
CCCCCCCC/C=C/CCCCCCCC(=O)Nc1ccc(CC(=O)OCC)c(C)c1	3000	–	-10	–
CCCCCCCCC(C)(C)C(=O)Nc1c(OC)cc(OC)cc1OC	59	–	-43	53
CCCCCCCCCCC1(C(=O)Nc2c(OC)cc(OC)cc2OC)CCC1	39	–	-57	73
CCCCCCCC/C=C/CCCCCCCC(=O)Nc1cccc(C(=O)OC)c1C	> 5000	–	–	–
CCCCCCCCCCC(C)(C)C(=O)Nc1ccc(C)cc1C	680	–	–	–
CCCCCCCCCCC1(C(=O)Nc2c(OC)cc(OC)cc2OC)CCCCCC1	93	–	-42	9
CCCCCCCCCCC(C)(C)C(=O)Nc1c(CC)cccc1CC	390	–	–	–
CCCCCCCCCCC(C)(C)C(=O)Nc1c(C)cccc1Cl	750	–	–	–
CCCCCCCCCCC(CC)(CC)C(=O)Nc1c(OC)cc(OC)cc1OC	97	–	–	–
CCCCCCCCCCC(C)(C)C(=O)Nc1c(O)cc(OC)cc1OC	590	–	–	–
CCCCCCCCCCC(C)(C)C(=O)Nc1cc(C(=O)OC)ccc1OC	130	–	–	–
CCCCCCCCCCC1(C(=O)Nc2c(OC)cc(OC)cc2OC)CCCCC1	70	–	-43	–
CCCCCCCC/C=C/CCCCCCCC(=O)Nc1ccccc1Cl	75000	–	–	–

The next lines start with results.

IC50 (O-acyltransferase [3]) [nM]	IC50 (O-acyltransferase [4]) [nM]	SMILES	Change (Rattus norvegicus [1]) [%]	Change (Rattus norvegicus [2]) [%]
63	–	CCCCCCCCCCCCC(C)(C)C(=O)Nc1c(OC)cc(OC)cc1OC	-45	19
–	4500	CCCCCCCC/C=C/CCCCCCCC(=O)Nc1ccc(OC)c(OC)c1	–	–
700	–	CCCCCCCC/C=C/CCCCCCCC(=O)Nc1c(C)cc(C)cc1C	-27	–
54	–	CCCCCCCCCCCCCCCC(=O)Nc1c(OC)cc(OC)cc1OC	-38	–
52	–	CCCCCCCCCCCCCCCCCC(=O)Nc1c(OC)cc(OC)cc1OC	-11	31
1100	–	CCCCCCCC/C=C/CCCCCCCC(=O)Nc1cc(OC)c(OC)cc1OC	–	–
58	–	CCCCCCCCCCCCC1(C(=O)Nc2c(OC)cc(OC)cc2OC)CC1	-40	27
3000	–	CCCCCCCC/C=C/CCCCCCCC(=O)Nc1ccc(OC)cc1OC	–	–
31	–	CCCCCCCCCCCCCCC(C)C(=O)Nc1c(OC)cc(OC)cc1OC (configuration not stated)	–	–
–	51	CCCCCCCC/C=C/CCCCCCCC(=O)Nc1c(OC)cc(OC)cc1OC	-38	–
200	–	C=C(CCCCCCCCCC)C(=O)Nc1c(OC)cc(OC)cc1OC	–	–
30	–	CCCCCCCC/C=C/CCCCCCCC(=O)Nc1c(Cl)cc(Cl)cc1Cl	-44	–
49	–	CCCCCCCCCCCCCCC1(C(=O)Nc2c(OC)cc(OC)cc2OC)CC1	-43	16
520	–	CCCCCCCC/C=C/CCCCCCCC(=O)Nc1cc(Cl)c(OC)cc1OC	-7	–
–	90	CCCCCCCCCCC(C)C(=O)Nc1c(OC)cc(OC)cc1OC (configuration not stated)	–	–
20	–	CCCCCCCC/C=C/CCCCCCCC(=O)Nc1c(C)cccc1OC	-30	–
52	–	CCCCCCCCCCCCC(CC)C(=O)Nc1c(OC)cc(OC)cc1OC (configuration not stated)	-11	–
–	6300	CCCCCCCC/C=C/CCCCCCCC(=O)Nc1c(F)cc(F)cc1F	2	–
36	–	CCCCCCCC/C=C/CCCCCCC(C)C(=O)Nc1c(OC)cc(OC)cc1OC (configuration not stated)	-40	–
150	–	CCCCCCCC/C=C/CCCCCCCC(=O)Nc1c(O)cc(OC)cc1OC	–	–
87	–	CCCCCCCCCCCCCCCCC(C)(C)C(=O)Nc1c(OC)cc(OC)cc1OC	-34	13
190	–	CCCCCCCCCCCCCC(=O)Nc1c(OC)cc(OC)cc1OC	-44	–
–	43	CCCCCCCC/C=C\CCCCCCCC(=O)Nc1c(C)cccc1C	-38	–
65	–	CCCCCCCCCCCCCCC(=O)Nc1c(OC)cc(OC)cc1OC	–	–
1100	–	CCCCCCCC/C=C/CCCCCCCC(=O)Nc1cc(C(=O)OC)c(OC)cc1OC	–	–
8000	–	CCCCCCCC/C=C/CCCCCCCC(=O)Nc1ccccc1OC	–	–
430	–	CCCCCCCC/C=C/CCCCCCCC(=O)Nc1cc(C(=O)OC)ccc1OC	–	–
60	–	CCCCCCCC/C=C/CCCCCCCC(=O)Nc1cc(C(=O)OC)c(C)cc1C	-41	–
44	–	CCCCCCCCCCCCCCC(C)(C)C(=O)Nc1c(OC)cc(OC)cc1OC	-55	26
44	–	CCCCCCCC/C=C/CCCCCCC(C)(C)C(=O)Nc1c(OC)cc(OC)cc1OC	-60	–
